# Laboratory results: PMC2963662 (Neuropharmacology, 2010)
# How the values were obtained:
# Experiment in all cases: two-electrode voltage clamp, Xenopus oocytes
# Assay type in all cases: cell-based
# [1] = target: α3β3γ2 GABAA receptor (rat, oocytes) (Rattus norvegicus, UniProt P18508+P20236); settings: read-out: α3
# Method in brief: (§1)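 Oocytes from Xenopus laevis were injected with mRNA made from rat GABAA subunit cDNAs. Two-electrode voltage clamp was done at room temperature, holding at −60 mV, with electrodes filled with […]. Cells were perfused at 6 ml/min with Ringer (90 mM NaCl, 5 mM HEPES pH 7.4, 1 mM MgCl2, KCl, CaCl2). Drug in 0.1% DMSO final was pre-applied for 30 sec, then co-applied with GABA until peak, with washes of up to 15 min.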
# [2] = target: α2β3γ2 GABAA receptor (rat, oocytes) (Rattus norvegicus, UniProt P18508+P23576); settings: read-out: α2
# Sequence of α2β3γ2 GABAA receptor (rat, oocytes) (P23576 29-451): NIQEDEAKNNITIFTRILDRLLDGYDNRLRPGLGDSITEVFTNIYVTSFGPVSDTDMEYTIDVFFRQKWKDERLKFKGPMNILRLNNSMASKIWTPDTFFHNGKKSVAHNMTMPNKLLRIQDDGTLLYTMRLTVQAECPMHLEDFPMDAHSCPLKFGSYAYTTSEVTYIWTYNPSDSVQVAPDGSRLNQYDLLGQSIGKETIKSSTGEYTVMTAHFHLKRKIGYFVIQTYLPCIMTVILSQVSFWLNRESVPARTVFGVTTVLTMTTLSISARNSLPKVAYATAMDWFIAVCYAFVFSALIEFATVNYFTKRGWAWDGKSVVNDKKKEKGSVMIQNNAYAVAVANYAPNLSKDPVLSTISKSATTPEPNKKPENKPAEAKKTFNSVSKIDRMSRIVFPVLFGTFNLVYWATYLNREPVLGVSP
# Sequence of α2β3γ2 GABAA receptor (rat, oocytes) (P18508 39-466): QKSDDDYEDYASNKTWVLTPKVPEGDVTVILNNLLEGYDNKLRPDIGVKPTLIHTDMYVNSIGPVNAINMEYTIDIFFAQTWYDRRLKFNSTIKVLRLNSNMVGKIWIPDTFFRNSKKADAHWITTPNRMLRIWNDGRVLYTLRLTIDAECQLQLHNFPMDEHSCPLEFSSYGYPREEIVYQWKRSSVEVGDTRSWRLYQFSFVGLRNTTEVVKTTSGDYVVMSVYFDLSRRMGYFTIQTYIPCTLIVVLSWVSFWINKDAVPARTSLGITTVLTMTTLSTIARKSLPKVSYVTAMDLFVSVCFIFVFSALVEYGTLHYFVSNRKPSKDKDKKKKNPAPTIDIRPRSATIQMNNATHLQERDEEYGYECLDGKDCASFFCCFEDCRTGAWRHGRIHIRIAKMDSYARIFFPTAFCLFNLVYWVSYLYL
# Sequence of α2β3γ2 GABAA receptor (rat, oocytes) (P63079 26-473 partner): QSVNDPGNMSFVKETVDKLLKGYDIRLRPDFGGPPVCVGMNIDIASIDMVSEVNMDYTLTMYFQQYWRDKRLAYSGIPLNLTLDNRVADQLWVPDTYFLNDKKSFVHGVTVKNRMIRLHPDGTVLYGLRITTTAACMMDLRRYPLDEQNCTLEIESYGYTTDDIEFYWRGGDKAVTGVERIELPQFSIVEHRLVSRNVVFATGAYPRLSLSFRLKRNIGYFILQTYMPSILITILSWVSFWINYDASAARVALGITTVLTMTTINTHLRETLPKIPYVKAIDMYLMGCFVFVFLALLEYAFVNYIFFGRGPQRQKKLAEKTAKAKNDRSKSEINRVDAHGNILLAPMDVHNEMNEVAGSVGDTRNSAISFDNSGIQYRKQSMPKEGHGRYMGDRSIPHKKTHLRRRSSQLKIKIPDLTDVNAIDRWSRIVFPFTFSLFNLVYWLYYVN
# Method in brief: as §1
# [3] = target: α5β3γ2 GABAA receptor (rat, oocytes) (Rattus norvegicus, UniProt P18508+P19969); settings: read-out: α5
# Sequence of α5β3γ2 GABAA receptor (rat, oocytes) (P19969 26-464): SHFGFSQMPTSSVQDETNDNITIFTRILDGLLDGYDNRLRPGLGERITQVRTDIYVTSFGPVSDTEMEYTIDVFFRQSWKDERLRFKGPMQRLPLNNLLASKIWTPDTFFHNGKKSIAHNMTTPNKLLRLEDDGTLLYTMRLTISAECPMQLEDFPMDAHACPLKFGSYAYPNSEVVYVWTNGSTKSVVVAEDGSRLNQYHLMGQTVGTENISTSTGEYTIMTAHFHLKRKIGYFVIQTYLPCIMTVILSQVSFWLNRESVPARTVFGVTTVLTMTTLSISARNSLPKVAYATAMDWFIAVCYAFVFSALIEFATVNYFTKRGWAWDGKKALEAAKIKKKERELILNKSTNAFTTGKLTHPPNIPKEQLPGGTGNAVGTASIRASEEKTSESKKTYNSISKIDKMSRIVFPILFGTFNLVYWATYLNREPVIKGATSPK
# Sequence of α5β3γ2 GABAA receptor (rat, oocytes) (P18508 39-466): as the sequence (P18508 39-466) above
# Sequence of α5β3γ2 GABAA receptor (rat, oocytes) (P63079 26-473 partner): as the sequence (P63079 26-473 partner) above
# Method in brief: as §1
# [4] = target: α1β3γ2 GABAA receptor (rat, oocytes) (Rattus norvegicus, UniProt P18508+P62813); settings: read-out: α1
# Sequence of α1β3γ2 GABAA receptor (rat, oocytes) (P62813 28-455): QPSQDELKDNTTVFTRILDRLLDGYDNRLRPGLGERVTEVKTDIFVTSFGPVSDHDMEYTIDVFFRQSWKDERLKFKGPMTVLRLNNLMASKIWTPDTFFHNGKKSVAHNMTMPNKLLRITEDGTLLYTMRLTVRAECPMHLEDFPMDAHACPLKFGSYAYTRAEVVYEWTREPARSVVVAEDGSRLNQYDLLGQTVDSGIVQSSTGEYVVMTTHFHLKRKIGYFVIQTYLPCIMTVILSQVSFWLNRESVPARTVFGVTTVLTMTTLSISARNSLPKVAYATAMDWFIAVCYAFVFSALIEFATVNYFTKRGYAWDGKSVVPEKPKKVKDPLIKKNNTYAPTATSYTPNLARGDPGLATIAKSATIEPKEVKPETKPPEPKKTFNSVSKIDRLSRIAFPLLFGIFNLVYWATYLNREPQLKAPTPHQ
# Sequence of α1β3γ2 GABAA receptor (rat, oocytes) (P18508 39-466): as the sequence (P18508 39-466) above
# Sequence of α1β3γ2 GABAA receptor (rat, oocytes) (P63079 26-473 partner): as the sequence (P63079 26-473 partner) above
# Method in brief: as §1
# Sequence of α3β3γ2 GABAA receptor (rat, oocytes) (P20236 29-493): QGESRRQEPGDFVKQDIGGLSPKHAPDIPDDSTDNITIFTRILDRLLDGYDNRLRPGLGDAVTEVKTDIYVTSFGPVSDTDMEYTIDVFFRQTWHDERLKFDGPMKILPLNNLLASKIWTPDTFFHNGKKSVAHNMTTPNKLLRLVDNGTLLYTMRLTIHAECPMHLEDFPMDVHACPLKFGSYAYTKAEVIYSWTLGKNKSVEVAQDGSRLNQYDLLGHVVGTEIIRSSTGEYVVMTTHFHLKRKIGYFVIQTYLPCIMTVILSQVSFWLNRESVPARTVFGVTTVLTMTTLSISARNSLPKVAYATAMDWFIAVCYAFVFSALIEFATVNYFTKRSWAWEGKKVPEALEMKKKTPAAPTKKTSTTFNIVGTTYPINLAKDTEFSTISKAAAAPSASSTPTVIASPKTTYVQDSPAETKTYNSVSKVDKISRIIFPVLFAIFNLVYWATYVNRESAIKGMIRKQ
# Sequence of α3β3γ2 GABAA receptor (rat, oocytes) (P18508 39-466): as the sequence (P18508 39-466) above
# Sequence of α3β3γ2 GABAA receptor (rat, oocytes) (P63079 26-473 partner): as the sequence (P63079 26-473 partner) above
SMILES,activity at 1 µM [1],activity at 1 µM [2],activity at 1 µM [3],activity at 1 µM [4]
CN1C(=O)CN=C(c2ccccc2)c2cc(Cl)ccc21 [Diazepam],752%,536%,342%,314%
"C#Cc1ccc2c(c1)C(c1ccccc1F)=N[C@@H](C)c1c(C(=O)OCC)ncn1-2 [SH-053-2'F-S-CH3, (S)-8-ethynyl-6-(2-fluoro-phenyl)-4-methyl-4H-2,5,10b-triaza-benzo[e]azulene-3-carboxylic acid ethyl ester]",,,389%,
